Assay results: the array DNA melting data of Ke et al. (doi:10.1101/2024.01.08.574731)

How the values were obtained:
[1] = melting temperature; fluorescence melt of hairpins on a sequencing array, two-state fit, raised by 9.35 °C to match UV melts; settings: sodium 0.088 M
Outline: (§1)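 Cy3 fluorescence of library hairpins on a sequenced MiSeq flow cell, with annealed Cy3 and quencher oligos, was imaged in 50 mM Na-HEPES pH 8.0, 25 mM NaCl in 2.5 °C steps up to 60 °C. Signals were normalised to pre-quench Cy3 and to control variants. Melting temperature and folding enthalpy came from bootstrapped two-state fits, inverse-variance combined over four replicates. Fitted temperatures were raised by 9.35 °C to match UV melts.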

[2] = folding enthalpy; higher = less favourable; fluorescence melt of hairpins on a sequencing array, two-state fit; settings: sodium 0.088 M
Outline: as §1

| Sequence | Tm [1] | folding enthalpy [2] |
| --- | --- | --- |
| GGCCTCGAAAGAGAGCC ((((((....))).))) | 58.1 °C | -37.5 kcal/mol |
| GGCCTCGAAAGAGAGGCC ((((((....)))..))) | 66.9 °C | -29.1 kcal/mol |
| GGCCTCGAAAGAGTAGCC ((((((....)))..))) | 49.2 °C | -25.9 kcal/mol |
| GGCCTCGAAAGAGTCGCC ((((((....)))..))) | 45 °C | -23.3 kcal/mol |
| GGCCTCGAAAGAGTTGCC ((((((....)))..))) | 45.5 °C | -17.2 kcal/mol |
| GGCCTGCGAAAGCACGCC (((.(((....))).))) | 53.4 °C | -37.6 kcal/mol |
| GGCCTGGGAAACCGGGCC ((((.((....)).)))) | 66.3 °C | -30.6 kcal/mol |
| GGCCTTCGAAAGAAGCC (((.(((....)))))) | 51.4 °C | -27.6 kcal/mol |
| GGCCTTGGAAACAGGGTC (.((.((....)).)).) | 37.6 °C | -25 kcal/mol |
| GGCGACGAAAGTCAAGCC ((((((....)))..))) | 54.7 °C | -39.6 kcal/mol |
| GGCGACGAAAGTCAGGCC ((((((....)))..))) | 55.5 °C | -31.3 kcal/mol |
| GGCGACGAAAGTCCAGCC ((((((....)))..))) | 51.1 °C | -27.1 kcal/mol |
| GGCGACGAAAGTCCTGCC ((((((....)))..))) | 46 °C | -20.4 kcal/mol |
| GGCGACGAAAGTCGGGCC ((((((....)))..))) | 53.3 °C | -11 kcal/mol |
| GGCGACGCGAAAGCGGCC (((..(((....)))))) | 57.6 °C | -11.1 kcal/mol |
| GGCGAGCCGAAAGGCGCC (((..(((....)))))) | 65 °C | -13.1 kcal/mol |
| GGCGAGGCGAAAGCCGCC (((..(((....)))))) | 66.9 °C | -17.3 kcal/mol |
| GGCGAGGGAAACTTCGCC (((((.(....).))))) | 57.4 °C | -50.1 kcal/mol |
| GGCGATCGAAAGATAGCC (((.(((....))).))) | 58 °C | -47 kcal/mol |
| GGCGATGGAAACATCACC ((.((((....)))).)) | 46.2 °C | -30.3 kcal/mol |
| GGCGCAACGAAAGTTGCC (((..(((....)))))) | 47 °C | -8.29 kcal/mol |
| GGCGCACGAAAGTGGCC (((.(((....)))))) | 59.9 °C | -18.3 kcal/mol |
| GGCGCAGGAAACCACGCC ((((..(....)..)))) | 47.3 °C | -35.3 kcal/mol |

| Sequence | Tm [1] | folding enthalpy [2] |
| --- | --- | --- |
| GGCGCAGGAAACTGCGTC (.(((((....))))).) | 66.1 °C | -20.6 kcal/mol |
| GGCGCCGAAAGGCAGGCC ((((((....)))..))) | 64.9 °C | -25.1 kcal/mol |
| GGCGCCGAAAGGCCTGCC ((((((....)))..))) | 50.8 °C | -16.6 kcal/mol |
| GGCGCCGAAAGGCGAGCC ((((((....)))..))) | 57.6 °C | -11.4 kcal/mol |
| GGCGCCGAAAGGCTCGCC ((((((....)))..))) | 54.5 °C | -19.1 kcal/mol |
| GGCGCCGAAAGGCTGGCC ((((((....)))..))) | 62.3 °C | -22.3 kcal/mol |
| GGCGCCGGAAACGACGCC ((((.((....)).)))) | 66.4 °C | -33.6 kcal/mol |
| GGCGCCGGAAACGGCACC ((.((((....)))).)) | 60.5 °C | -26.8 kcal/mol |
| GGCGCGACGAAAGTCGCC (((..(((....)))))) | 51.9 °C | -5.55 kcal/mol |
| GGCGCGCCGAAAGGCGCC (((..(((....)))))) | 44.5 °C | -4.97 kcal/mol |
| GGCGCGGGAAACCACGCC ((((.((....)).)))) | 61 °C | -48.2 kcal/mol |
| GGCGCGTCGAAAGACGCC (((..(((....)))))) | 47.8 °C | -7.03 kcal/mol |
| GGCGCTCGAAAGAGAGCC (((.(((....))).))) | 67.2 °C | -36.8 kcal/mol |
| GGCGCTGGAAACAGCGTC (.(((((....))))).) | 65.9 °C | -23 kcal/mol |
| GGCGGACGAAAGTCGGCC (((.(((....))).))) | 69.3 °C | -39.2 kcal/mol |
| GGCGGCGAAAGCCAGGCC ((((((....)))..))) | 62 °C | -18.8 kcal/mol |
| GGCGGCGAAAGCCGAGCC ((((((....)))..))) | 58 °C | -12.3 kcal/mol |
| GGCGGCGAAAGCCTCGCC ((((((....)))..))) | 55.4 °C | -20.8 kcal/mol |
| GGCGGCGAAAGCCTGCC ((((((....))).))) | 68.5 °C | -18.9 kcal/mol |
| GGCGGCGAAAGCCTTGCC ((((((....)))..))) | 55.1 °C | -19.2 kcal/mol |
| GGCGGCTCGAAAGAGGCC (((..(((....)))))) | 51.6 °C | -11.4 kcal/mol |
| GGCGGGGCGAAAGCCGCC (((..(((....)))))) | 68.6 °C | -19.9 kcal/mol |
| GGCGGGGGAAACCCCACC ((.((((....)))).)) | 56.1 °C | -27.7 kcal/mol |

| Sequence | Tm [1] | folding enthalpy [2] |
| --- | --- | --- |
| GGCGGGTCGAAAGACGCC (((..(((....)))))) | 58 °C | -24.8 kcal/mol |
| GGCGGTGGAAACATCGCC ((((.((....)).)))) | 63.1 °C | -38.6 kcal/mol |
| GGCGTACGAAAGTATGCC (((.(((....))).))) | 65.5 °C | -41.9 kcal/mol |
| GGCGTCACGAAAGTGGCC (((..(((....)))))) | 50.3 °C | -15.2 kcal/mol |
| GGCGTCGAAAGACAAGCC ((((((....)))..))) | 55.2 °C | -43.4 kcal/mol |
| GGCGTCGAAAGACAGGCC ((((((....)))..))) | 55 °C | -31.3 kcal/mol |
| GGCGTCGCGAAAGCGGCC (((..(((....)))))) | 58.7 °C | -13 kcal/mol |
| GGCGTCGGAAACGATGCC (((.(((....))).))) | 65.7 °C | -38.2 kcal/mol |
| GGCGTCGGAAACGGCGTC (.((.((....)).)).) | 53.9 °C | -27.7 kcal/mol |
| GGCGTTACGAAAGTAGCC (((..(((....)))))) | 55 °C | -39.7 kcal/mol |
| GGCGTTCCGAAAGGAGCC (((..(((....)))))) | 51.7 °C | -20.5 kcal/mol |
| GGCGTTCGAAAGAAGCC (((.(((....)))))) | 50.8 °C | -23.2 kcal/mol |
| GGCGTTCGAAAGAAGGCC (((.(((....))).))) | 61.1 °C | -39.4 kcal/mol |
| GGCGTTGCGAAAGCAGCC (((..(((....)))))) | 63.1 °C | -32.3 kcal/mol |
| GGCTAACGAAAGTTGCC (((.(((....)))))) | 54 °C | -30 kcal/mol |
| GGCTAAGGAAACCTAGCC (((((.(....).))))) | 46.6 °C | -31.5 kcal/mol |
| GGCTAAGGAAACTTAGCC (((((((....))))))) | 60.8 °C | -37.7 kcal/mol |
| GGCTACACGAAAGTGGCC (((..(((....)))))) | 51.6 °C | -24.3 kcal/mol |
| GGCTACGAAAGTAAGGCC ((((((....)))..))) | 48.2 °C | -23.3 kcal/mol |
| GGCTACGAAAGTACGCC ((((((....))).))) | 53.5 °C | -33.4 kcal/mol |
| GGCTACGAAAGTAGAGCC ((((((....)))..))) | 49.5 °C | -20 kcal/mol |
| GGCTACGAAAGTATCGCC ((((((....)))..))) | 40.6 °C | -22.5 kcal/mol |
| GGCTACGGAAACGTGGCC (((.(((....))).))) | 60.1 °C | -47.4 kcal/mol |

| Sequence | Tm [1] | folding enthalpy [2] |
| --- | --- | --- |
| GGCTAGACGAAAGTCGCC (((..(((....)))))) | 53.4 °C | -25.2 kcal/mol |
| GGCTATGAAAATAGCC ((((((....)))))) | 59.1 °C | -45.7 kcal/mol |
| GGCTATGGAAACATAGCC (((((((....))))))) | 66.1 °C | -37.6 kcal/mol |
| GGCTATGGAAACATGGTC (.(.(((....))).).) | 35.7 °C | -23.9 kcal/mol |
| GGCTATGGAAACGTAGCC (((((.(....).))))) | 52.6 °C | -46 kcal/mol |
| GGCTATGGAAACGTAGTC (.(((.(....).))).) | 32.3 °C | -18.6 kcal/mol |
| GGCTATTCGAAAGAAGCC (((..(((....)))))) | 37.7 °C | -25.2 kcal/mol |
| GGCTCACGAAAGTGTGCC (((.(((....))).))) | 64.3 °C | -30.8 kcal/mol |
| GGCTCAGGAAACTAAGCC ((((.((....)).)))) | 39 °C | -29.1 kcal/mol |
| GGCTCAGGAAACTGGGCC (((.(((....))).))) | 58.3 °C | -43.7 kcal/mol |
| GGCTCCCGAAAGGGGCC (((.(((....)))))) | 68 °C | -30.1 kcal/mol |
| GGCTCCGAAAGGACCGCC ((((((....)))..))) | 53.3 °C | -19.8 kcal/mol |
| GGCTCCGAAAGGAGAGCC ((((((....)))..))) | 55.6 °C | -20.7 kcal/mol |
| GGCTCCGAAAGGATTGCC ((((((....)))..))) | 48.7 °C | -19.6 kcal/mol |
| GGCTCGGGAAACCGAGTC (.(((((....))))).) | 61.5 °C | -29.9 kcal/mol |
| GGCTCGGGAAACTGAGCC (((((.(....).))))) | 61.4 °C | -61.1 kcal/mol |
| GGCTCTCGAAAGAGGCC (((.(((....)))))) | 56.9 °C | -43 kcal/mol |
| GGCTCTGGAAACAGGGTC (.(.(((....))).).) | 37.5 °C | -29.6 kcal/mol |
| GGCTCTGGAAACGGAGTC (.(((.(....).))).) | 40 °C | -30.2 kcal/mol |
| GGCTGACGAAAGTCCGCC (((.(((....))).))) | 58.6 °C | -36.6 kcal/mol |
| GGCTGAGCGAAAGCTGCC (((..(((....)))))) | 51.6 °C | -20 kcal/mol |
| GGCTGCCCGAAAGGGGCC (((..(((....)))))) | 47.6 °C | -13.7 kcal/mol |
